Compound activity as filed in PubChem BioAssay.
TAAR1 antagonist: human TAAR1 antagonism | Q96RJ0 | CHO RD-HGA16 TAAR1, Fluo-8 calcium fluorescence, antagonist | inhibition, % at 3 µM | hit rate 1.5% among 360,000 | AID 624466;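 active means inhibition above a per-plate cutoff, the mean inhibition of test compounds on that plate plus 3 SD, cut at about 49% in these data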;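 further: 0% = DMSO plus EC80 beta-PEA response and 100% = DMSO alone without agonist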
Target sequence (Q96RJ0 whole entry, looked up): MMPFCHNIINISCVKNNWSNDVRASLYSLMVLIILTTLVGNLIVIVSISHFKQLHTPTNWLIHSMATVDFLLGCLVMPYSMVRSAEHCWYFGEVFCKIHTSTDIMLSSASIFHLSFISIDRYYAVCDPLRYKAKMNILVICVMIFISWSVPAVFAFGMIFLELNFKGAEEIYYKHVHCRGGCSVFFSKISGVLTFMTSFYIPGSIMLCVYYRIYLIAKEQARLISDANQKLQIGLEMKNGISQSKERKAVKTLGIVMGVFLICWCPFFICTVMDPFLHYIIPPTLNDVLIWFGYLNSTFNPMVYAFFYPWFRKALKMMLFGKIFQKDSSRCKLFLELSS
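Test system: hTAAR1-expressing CHO RD-HGA16 cells, Gα16-coupled; Probe or stimulus: EC80 β-phenethylamine stimulus; Compound dosing: single nominal final test compound concentration of 3 µM; Timing: 140 s kinetic read after compound, 140 s after agonist; Signal: Fluo-8 calcium-sensitive fluorescence; Measure: % inhibition of agonist calcium response; Controls: DMSO and EC80 PEA controls.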
CHRM4 antagonist: antagonists of human muscarinic M4 receptor (CHRM4). hit rate 0.73% among 360,000. inhibition, % at 3 µM. CHO-hM4 cells, ACh EC80, Fluo-8 calcium fluorescence. P08173;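 active means inhibition above its plate's cutoff, the mean inhibition of sample wells plus 3 SD, cut at about 27% in these data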;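 further: 0% = acetylcholine EC80 with DMSO and 100% = DMSO without agonist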
CHRM4 PAM: potentiates acetylcholine response at human M4 receptor; CHO-K1 hM4/Gqi5, Fluo-8 calcium fluorescence, ACh EC20; 0% = ACh EC20, 100% = maximal ACh; AID 624126; P08173; hit rate 0.4% among 360,000; activation, % at 3 µM;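 active means activation above its plate's cutoff, the mean activation of sample wells plus 3 SD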
TAAR1 agonist: human TAAR1 agonism | AID 624467 | Q96RJ0 | activation, % at 3 µM | CHO RD-HGA16 TAAR1, Fluo-8 calcium fluorescence; vehicle wells 0%, saturating PEA agonist 100% | hit rate 0.99% among 360,000;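 active means activation above the mean activation of all test compounds in the run plus 3 SD, cut at about 38% in these data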
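System: CHO RD-HGA16 cells carrying human TAAR1 plus Gα16; Incubation: 17-24 h seeding, 75 min 37 °C dye, 30 min RT; Measured by: Fluo-8 fluorescence, 5 s baseline then 140 s kinetic read; Control set: DMSO and PEA EC100; Replication: single well for each compound.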
CHRM4 agonist: agonists of human muscarinic M4 receptor (CHRM4); P08173; CHO-K1 hM4/Gqi5, Fluo-8 calcium fluorescence; vehicle 0%, full acetylcholine response 100%; activation, % at 3 µM; hit rate 0.14% among 360,000; AID 624127;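 active means activation above the run mean over all test wells plus 3 SD, cut at about 32% in these data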;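 further: peak over basal fluorescence ratio per well then scaled between controls; 0% = DMSO wells and 100% = acetylcholine at EC100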
An asterisk follows results filed as active. A selection: hits, their analogues and other compounds. The true share with any hit is near 3%.

What do the screens show for `O=S(=O)(c1ccc(OC(F)(F)F)cc1)N1CCC(O)(c2cccc(C(F)(F)F)c2)CC1`?
TAAR1 antagonist: 36.3; CHRM4 antagonist: 6.9; CHRM4 PAM: -14.6; TAAR1 agonist: 43.1*; CHRM4 agonist: 12.2

What do the screens show for `COc1ccc(CN2C[C@@H](CO)O[C@@H](n3cnc4c(N(C)C)ncnc43)C2)cc1`?
TAAR1 antagonist: 0.6; CHRM4 antagonist: -0.2; CHRM4 PAM: -1.1; TAAR1 agonist: 0.1; CHRM4 agonist: 1.2

How did O=C(CCl)Nc1ncc(S(=O)(=O)c2ccc([N+](=O)[O-])cc2)s1 do in these assays?
TAAR1 antagonist: -7.2; CHRM4 antagonist: 2.1; CHRM4 PAM: 0.2; TAAR1 agonist: 2.9; CHRM4 agonist: 1.7

How did Cc1ccc(S(=O)(=O)N2CCCC2)cc1C(=O)NC1CCCCC1 do in these assays?
TAAR1 antagonist: -3.9; CHRM4 antagonist: -0.8; CHRM4 PAM: -1.1; TAAR1 agonist: -0.2; CHRM4 agonist: 0.9

What do the screens show for `Nc1nc2ccc([N+](=O)[O-])cc2[nH]1`?
TAAR1 antagonist: -11.7; CHRM4 antagonist: -4.0; CHRM4 PAM: 11.7; TAAR1 agonist: 1.4; CHRM4 agonist: 0.8

How did CCCCC1(C)OC(=O)C(=Cc2ccc(N(CC)CC)cc2)C(=O)O1 (configuration not stated) do in these assays?
TAAR1 antagonist: 19.4; CHRM4 antagonist: -1.8; CHRM4 PAM: 5.8; TAAR1 agonist: 45.9*; CHRM4 agonist: 0.9

How did Cn1cc(Cc2ccccc2)c(=O)c(Cc2ccccc2)c1 do in these assays?
TAAR1 antagonist: -12.1; CHRM4 antagonist: -4.4; CHRM4 PAM: -0.8; TAAR1 agonist: 1.1; CHRM4 agonist: -0.3

What do the screens show for `CCOC(=O)C1CCCN(C2=NC(=O)/C(=C/c3ccc(N(C)C)cc3)S2)C1` (configuration not stated)?
TAAR1 antagonist: 0.8; CHRM4 antagonist: -4.7; CHRM4 PAM: -8.5; TAAR1 agonist: 24.7; CHRM4 agonist: 41.4*

What do the screens show for `COC(=O)c1cc2c(c3c4cc(OC)ccc4n(S(=O)(=O)c4ccc(F)cc4)c13)C(=O)N(CC(C)C)C2`?
TAAR1 antagonist: -47.5; TAAR1 agonist: -1.9

What do the screens show for `CC(=O)COc1ccccc1OC(=O)c1ccco1`?
TAAR1 antagonist: -2.9; CHRM4 antagonist: 4.6; CHRM4 PAM: 2.2; TAAR1 agonist: 1.1; CHRM4 agonist: -0.1

What do the screens show for `Cc1ccc(/C=N/N2CCN(Cc3cccc4ccccc34)CC2)o1`?
TAAR1 antagonist: -26.1; CHRM4 antagonist: 29.5*; CHRM4 PAM: 2.1; TAAR1 agonist: -2.7; CHRM4 agonist: -3.0

Results for COc1ccccc1N1CCN(CC(=O)Nc2ccccc2C(=O)NCCc2ccccc2)CC1 ?
TAAR1 antagonist: 55.0*; CHRM4 antagonist: 17.1; CHRM4 PAM: -3.2; TAAR1 agonist: 11.0; CHRM4 agonist: 11.9

What do the screens show for `CCN1CCN(c2ccc(NC(=O)COc3ccc(Cl)cc3C)cc2)CC1`?
TAAR1 antagonist: 2.2; CHRM4 antagonist: 28.2*; CHRM4 PAM: -15.6; TAAR1 agonist: 9.1; CHRM4 agonist: 4.2

How did CCCCC[C@H](C)N1C[C@@H](COCc2ccccc2)Oc2cc(N3CCC[C@H]3C(N)=O)ccc2S1(=O)=O do in these assays?
TAAR1 antagonist: -32.4; CHRM4 antagonist: -14.9; CHRM4 PAM: 9.7; TAAR1 agonist: 38.9*; CHRM4 agonist: -0.2

How did CCN(C(=O)CSc1nnnn1C)C1CCS(=O)(=O)C1 (configuration not stated) do in these assays?
TAAR1 antagonist: -18.0; CHRM4 antagonist: 3.5; CHRM4 PAM: 2.0; TAAR1 agonist: 1.6; CHRM4 agonist: 1.0

What do the screens show for `Cc1ccc(NC(=O)CC2SC(=NC3CCCCC3)NC2=O)cc1` (configuration not stated)?
TAAR1 antagonist: -25.8; CHRM4 antagonist: -8.5; CHRM4 PAM: 18.4*; TAAR1 agonist: 0.6; CHRM4 agonist: 0.0

What do the screens show for `CC(OC(=O)c1cc(-c2cccnc2)nc2ccccc12)C(=O)Nc1ccc2ccccc2c1` (configuration not stated)?
TAAR1 antagonist: 50.7*; CHRM4 antagonist: -1.1; CHRM4 PAM: -23.9; TAAR1 agonist: 9.3; CHRM4 agonist: 12.2

How did CCN(CC)CCNC(=O)C1c2ccccc2Oc2ccccc21 do in these assays?
TAAR1 antagonist: -3.5; CHRM4 antagonist: 37.4*; CHRM4 PAM: -17.6; TAAR1 agonist: 1.5; CHRM4 agonist: 1.4

How did O=Cc1c[nH]c2cccc(OCc3ccccc3)c12 do in these assays?
TAAR1 antagonist: 49.4*; CHRM4 antagonist: 1.1; CHRM4 PAM: -0.6; TAAR1 agonist: -1.6; CHRM4 agonist: 1.7
